# Activity calls are given as the source filed them. The rule behind the calls is not given here.
# Experiments:
# [1] = test system: Respiratory syncytial virus; assay: Antiviral activity against RSV infected in human cervix carcinoma cells assessed as inhibition of virus-induced cytopathic effect at 0.32 to 100 uM; type: functional, organism-based
# Summary of the method: (§1)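 Confluent cell cultures were infected with 100 CCID50 of virus in the presence of test compound at 100, 40, 8, 1.6 and 0.32 μM. Cytopathic effect was scored once it was complete in untreated infected controls.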
# Coxsackievirus B4 [2] = assay: Antiviral activity against Coxsackievirus B4 infected in human cervix carcinoma cells assessed as inhibition of virus-induced cytopathic effect at 0.32 to 100 uM; type: functional, organism-based; summary of the method: as §1
# L1210 = assay: Cytostatic activity against mouse L1210 cells after 2 days by coulter counter analysis; type: functional, cell-based; settings: L1210, 48 h
# Summary of the method: (§2)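 300,000–500,000 cells/ml mixed 1:1 with compound dilutions and incubated at 37 °C for 2 days (L1210) or 3 days (CEM, HeLa). Cell number counted with a Coulter counter; HeLa trypsinized before counting.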
# CCRF-CEM = assay: Cytostatic activity against human CEM cells after 3 days by coulter counter analysis; type: functional, cell-based; settings: 72 h; summary of the method: as §2
# HeLa = assay: Cytostatic activity against human HeLa cells after 3 days by coulter counter analysis; type: functional, cell-based; settings: 72 h; summary of the method: as §2
# HCT-116 = assay: Cytostatic activity against human HCT116 cells after 72 hrs by MTT assay; type: functional, cell-based; settings: HCT-116, 72 h
# Summary of the method: (§3)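 Monolayers in DMEM with 10% FBS, 2 mM L-glutamine and penicillin/streptomycin, 37 °C, 5% CO2. Seeded at 1–3 × 10^4 cells/ml, then compound added in tenfold dilutions (10⁻⁸–10⁻⁴ M) for 72 h. MTT read at 570 nm; percent growth taken against time-zero and untreated controls. IC50 by linear regression; quadruplicate, at least two experiments.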
# MCF7 = assay: Cytostatic activity against human MCF7 cells after 72 hrs by MTT assay; type: functional, cell-based; settings: MCF7, 72 h; summary of the method: as §3
# NCI-H460 = assay: Cytostatic activity against human NCI-H460 cells after 72 hrs by MTT assay; type: functional, cell-based; settings: NCI-H460, 72 h; summary of the method: as §3
# Human alphaherpesvirus 1 = assay: Antiviral activity against HSV1 KOS infected in human lung fibroblast assessed as inhibition of virus-induced cytopathic effect at 0.32 to 100 uM; type: functional, organism-based; summary of the method: as §1
# Human alphaherpesvirus 2 = assay: Antiviral activity against HSV2 G infected in human lung fibroblast assessed as inhibition of virus-induced cytopathic effect at 0.32 to 100 uM; type: functional, organism-based; settings: strain G; summary of the method: as §1
# Vaccinia virus = assay: Antiviral activity against Vaccinia virus infected in human lung fibroblast assessed as inhibition of virus-induced cytopathic effect at 0.32 to 100 uM; type: functional, organism-based; settings: Orthopoxvirus vaccinia
# [3] = test system: Vesicular stomatitis virus; assay: Antiviral activity against VSV infected in human lung fibroblast assessed as inhibition of virus-induced cytopathic effect at 0.32 to 100 uM; type: functional, organism-based
# Human respirovirus 3 = assay: Antiviral activity against Parainfluenza virus 3 infected in african green monkey Vero cells assessed as inhibition of virus-induced cytopathic effect at 0.32 to 100 uM; type: functional, organism-based; summary of the method: as §1
# [4] = test system: Mammalian orthoreovirus 1; assay: Antiviral activity against Reovirus-1 infected in african green monkey Vero cells assessed as inhibition of virus-induced cytopathic effect at 0.32 to 100 uM; type: functional, organism-based; summary of the method: as §1
# Sindbis virus = assay: Antiviral activity against Sindbis virus infected in african green monkey Vero cells assessed as inhibition of virus-induced cytopathic effect at 0.32 to 100 uM; type: functional, organism-based; summary of the method: as §1
# Coxsackievirus B4 [5] = assay: Antiviral activity against Coxsackievirus B4 infected in african green monkey Vero cells assessed as inhibition of virus-induced cytopathic effect at 0.32 to 100 uM; type: functional, organism-based; summary of the method: as §1
# Punta Toro virus = assay: Antiviral activity against Punta Toro virus infected in african green monkey Vero cells assessed as inhibition of virus-induced cytopathic effect at 0.32 to 100 uM; type: functional, organism-based; summary of the method: as §1
# [6] = test system: Vesicular stomatitis virus; assay: Antiviral activity against Vesicular stomatitis virus infected in human cervix carcinoma cells assessed as inhibition of virus-induced cytopathic effect at 0.32 to 100 uM; type: functional, organism-based
# Summary of the method: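 Confluent human cervix carcinoma (HeLa) cultures received 100 CCID50 of VSV together with the compound at 100, 40, 8, 1.6 or 0.32 μM. Cytopathicity was read at the point of full CPE in infected, untreated control wells.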
# Felid alphaherpesvirus 1 = assay: Antiviral activity against Feline herpesvirus infected in feline CRFK cells assessed as inhibition of virus-induced cytopathic effect at 0.32 to 100 uM; type: functional, organism-based; summary of the method: as §1
# Feline coronavirus = assay: Antiviral activity against Feline coronavirus infected in feline CRFK cells assessed as inhibition of virus-induced cytopathic effect at 0.32 to 100 uM; type: functional, organism-based; summary of the method: as §1
# Influenza A virus [7] = assay: Antiviral activity against Influenza A virus H1N1 infected in MDCK cells assessed as inhibition of virus-induced cytopathic effect at 0.32 to 100 uM; type: functional, organism-based
# Summary of the method: (§4)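 Confluent MDCK monolayers were infected in the presence of the compound at 100, 40, 8, 1.6 and 0.32 μM. Viral cytopathicity was scored once it was complete in untreated infected control cultures.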
# Influenza A virus [8] = assay: Antiviral activity against Influenza A virus H3N2 infected in MDCK cells assessed as inhibition of virus-induced cytopathic effect at 0.32 to 100 uM; type: functional, organism-based; summary of the method: as §4
# Influenza B virus = assay: Antiviral activity against Influenza B virus infected in MDCK cells assessed as inhibition of virus-induced cytopathic effect at 0.32 to 100 uM; type: functional, organism-based; summary of the method: as §4
# [9] = test system: Human immunodeficiency virus 1; assay: Antiviral activity against HIV1 3B infected in human CEM cells assessed as inhibition of virus-induced CEM giant cell formation at 0.32 to 100 uM after 4 days; type: functional, organism-based; settings: CCRF-CEM
# Summary of the method: (§5)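 CEM cells (~3 × 10^5 cells/cm³) exposed to 100 CCID50/ml of virus and seeded into wells holding compound dilutions. Incubated 4 days at 37 °C, then giant cell formation examined microscopically.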
# [10] = test system: Human immunodeficiency virus 2; assay: Antiviral activity against HIV2 ROD infected in human CEM cells assessed as inhibition of virus-induced CEM giant cell formation at 0.32 to 100 uM after 4 days; type: functional, organism-based; settings: ISOLATE ROD, CCRF-CEM; summary of the method: as §5
# [11] = test system: Radical scavenging activity; assay: Antioxidant activity assessed as DPPH free radical scavenging activity at 100 uM after 20 mins by spectrophotometric analysis; type: functional
# Summary of the method: (§6)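 0.05 mM DPPH in absolute ethanol mixed with an equal volume of compound in DMSO (final 100 μM). Shaken and left 20 or 60 min, then absorbance read at 517 nm and percent activity calculated. Three replicates, averaged.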
# [12] = test system: Radical scavenging activity; assay: Antioxidant activity assessed as DPPH free radical scavenging activity at 100 uM after 60 mins by spectrophotometric analysis; type: functional; summary of the method: as §6
# [13] = Antioxidant activity assessed as inhibition of AAPH-induced linoleic acid lipid peroxidation by measuring conjugated diene hydroperoxide level; type: functional; parameters: concentration or dose not given beside the values; settings: dose or concentration not given here
# Summary of the method: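 Linoleic acid sodium salt (10 μL of 16 mM) in 0.05 M phosphate buffer pH 7.4 at 37 °C. Oxidation started under air with 50 μL of 40 mM AAPH. Conjugated diene hydroperoxide formation followed as absorbance rise at 234 nm; control contains the same DMSO level. At least triplicate.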
# Glycine max = assay: Inhibition of soybean LOX assessed as conversion of sodium linoleate to 13- hydroperoxylinoleic acid at 100 uM
Compound,inhibition [1],inhibition (Coxsackievirus B4 [2]),IC50 (CCRF-CEM) [µM],IC50 (HCT-116) [µM],IC50 (MCF7) [µM],IC50 (NCI-H460) [µM],inhibition (Human alphaherpesvirus 1),inhibition (Human alphaherpesvirus 2),inhibition (Vaccinia virus),inhibition [3],inhibition (Human respirovirus 3),inhibition [4],inhibition (Sindbis virus),inhibition (Coxsackievirus B4 [5]),inhibition (Punta Toro virus),inhibition [6],inhibition (Felid alphaherpesvirus 1),inhibition (Feline coronavirus),Activity [11] [%],Activity [12] [%],other results
CC(C(=O)NNC(=O)NNC(=O)NO)c1cccc(Cc2ccccc2)c1 (configuration not stated),inactive,inactive,> 250,> 100,> 100,> 100,inactive,inactive,inactive,inactive,inactive,inactive,inactive,inactive,inactive,inactive,inactive,inactive,28,53,IC50 (L1210): > 250 µM; IC50 (HeLa): ≥ 250 µM; inhibition (Influenza A virus [7]): inactive; inhibition (Influenza A virus [8]): inactive; inhibition (Influenza B virus): inactive; inhibition [9]: inactive; inhibition [10]: inactive; inhibition [13]: 28%; inhibition (Glycine max): 1%
CC(C(=O)NNC(=O)NNC(=O)NOCc1ccccc1)c1cccc(Oc2ccccc2)c1 (configuration not stated),inactive,inactive,90,84,26,> 100,inactive,inactive,inactive,inactive,inactive,inactive,inactive,inactive,inactive,inactive,inactive,inactive,8,15,IC50 (L1210): 103 µM; inhibition (Influenza A virus [7]): inactive; inhibition (Influenza A virus [8]): inactive; inhibition (Influenza B virus): inactive; inhibition [9]: inactive; inhibition [10]: inactive; inhibition [13]: 26%; inhibition (Glycine max): inactive
CC(C)Cc1ccc(C(C)C(=O)NNC(=O)NNC(=O)NOCc2ccccc2)cc1 (configuration not stated),inactive,inactive,106,56,19,71,inactive,inactive,inactive,inactive,inactive,inactive,inactive,inactive,inactive,inactive,inactive,inactive,11,18,IC50 (HeLa): 98 µM; inhibition (Influenza A virus [7]): inactive; inhibition (Influenza A virus [8]): inactive; inhibition (Influenza B virus): inactive; inhibition [9]: inactive; inhibition [10]: inactive; inhibition [13]: 13%; inhibition (Glycine max): inactive
CC(Cc1ccc(O)c(O)c1)C(C)Cc1ccc(O)c(O)c1 (configuration not stated),,,,,,,,,,,,,,,,,,,80,91,
